In ChEMBL document CHEMBL2016484, “In vitro growth inhibition of human cancer cells by novel honokiol analogs” (Bioorg Med Chem, 2012):
The source made the active and inactive calls. The rule behind the calls is not given here.

Assays:
[1] = system: HT-29; assay: Cytotoxicity against human HT-29 cells after 24 hrs by MTS assay; type: functional, cell-based; conditions: for IC50: HT-29, 24 h
[2] = system: A549; assay: Cytotoxicity against human A549 cells after 72 hrs by MTS assay; type: functional, cell-based; conditions: for IC50: A549, 72 h
[3] = system: A549; assay: Cytotoxicity against human A549 cells after 24 hrs by MTS assay; type: functional, cell-based; conditions: for IC50: A549, 24 h
[4] = system: HT-29; assay: Cytotoxicity against human HT-29 cells after 72 hrs by MTS assay; type: functional, cell-based; conditions: for IC50: HT-29, 72 h
[5] = system: UACC-903; assay: Cytotoxicity against human UACC-903 cells by MTS assay; type: functional, cell-based; conditions: TDE = time-dependent effect
[6] = system: UACC-903; assay: Cytotoxicity against human UACC-903 cells after 72 hrs by MTS assay; type: functional, cell-based; conditions: for IC50: UACC-903, 72 h
[7] = system: A549; assay: Cytotoxicity against human A549 cells by MTS assay; type: functional, cell-based; conditions: TDE = time-dependent effect
[8] = system: UACC-903; assay: Cytotoxicity against human UACC-903 cells after 24 hrs by MTS assay; type: functional, cell-based; conditions: for IC50: UACC-903, 24 h
[9] = system: HT-29; assay: Cytotoxicity against human HT-29 cells by MTS assay; type: functional, cell-based; conditions: TDE = time-dependent effect
[10] = system: A549; assay: Decrease in Cdk1 protein level in synchronized human A549 cells at 5 uM after 18 hrs by Western blot analysis; type: functional, cell-based
Outline: (§1)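 A549 cells synchronized with nocodazole (0.5 μg/ml, 15 h), then treated with compound (0, 0.5, 1.0, 2.0, 5.0 μM; final DMSO 0.2%) for 18 h at 37 °C. RIPA lysates with protease inhibitors, 40 μg protein on 12% SDS-PAGE, probed with rabbit polyclonal anti-human CDK1 or cyclin B1, ECL detection, densitometry; three experiments on different passages.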

[11] = system: A549; assay: Cell cycle arrest in synchronized human A549 cells assessed as accumulation at S phase at 0.5 uM after 48 hrs by propidium iodide staining-based flow cytometric analysis (reference value: 41.2 +/- 3.1%); type: functional
[12] = system: A549; assay: Cell cycle arrest in synchronized human A549 cells assessed as accumulation at G2/M phase at 10 uM after 48 hrs by propidium iodide staining-based flow cytometric analysis (reference value: 18.2 +/- 2.1%); type: functional
[13] = system: A549; assay: Cell cycle arrest in synchronized human A549 cells assessed as accumulation at G1/G0 phase at 10 uM after 48 hrs by propidium iodide staining-based flow cytometric analysis (reference value: 40.6 +/- 4.6%); type: functional
[14] = system: A549; assay: Cell cycle arrest in synchronized human A549 cells assessed as accumulation at S phase at 10 uM after 48 hrs by propidium iodide staining-based flow cytometric analysis (reference value: 41.2 +/- 3.1%); type: functional
[15] = system: A549; assay: Decrease in Cdk1 protein level in synchronized human A549 cells after 18 hrs by Western blot analysis; type: functional, cell-based; outline: as §1
[16] = system: A549; assay: Cell cycle arrest in synchronized human A549 cells assessed as accumulation at G2/M phase at 2.5 uM after 48 hrs by propidium iodide staining-based flow cytometric analysis (reference value: 18.2 +/- 2.1%); type: functional
[17] = system: A549; assay: Cell cycle arrest in synchronized human A549 cells assessed as accumulation at G1/G0 phase at 0.5 uM after 48 hrs by propidium iodide staining-based flow cytometric analysis (reference value: 40.6 +/- 4.6%); type: functional
[18] = system: A549; assay: Cell cycle arrest in synchronized human A549 cells assessed as accumulation at S phase at 2.5 uM after 48 hrs by propidium iodide staining-based flow cytometric analysis (reference value: 41.2 +/- 3.1%); type: functional
[19] = system: A549; assay: Cell cycle arrest in synchronized human A549 cells assessed as accumulation at S phase after 48 hrs by propidium iodide staining-based flow cytometric analysis; type: functional
[20] = system: A549; assay: Decrease in Cdk1 protein level in synchronized human A549 cells at 2 uM after 18 hrs by Western blot analysis; type: functional, cell-based; outline: as §1
[21] = system: A549; assay: Decrease in cyclin B1 protein level in synchronized human A549 cells after 18 hrs by Western blot analysis; type: functional, cell-based; outline: as §1
[22] = system: A549; assay: Cell cycle arrest in synchronized human A549 cells assessed as accumulation at G1/G0 phase at 2.5 uM after 48 hrs by propidium iodide staining-based flow cytometric analysis (reference value: 40.6 +/- 4.6%); type: functional
[23] = system: A549; assay: Decrease in cyclin B1 protein level in synchronized human A549 cells at 2 uM after 18 hrs by Western blot analysis; type: functional, cell-based; outline: as §1
[24] = system: A549; assay: Cell cycle arrest in synchronized human A549 cells assessed as accumulation at G2/M phase at 0.5 uM after 48 hrs by propidium iodide staining-based flow cytometric analysis (reference value: 18.2 +/- 2.1%); type: functional
[25] = system: A549; assay: Cell cycle arrest in synchronized human A549 cells assessed as accumulation at G2/M phase after 48 hrs by propidium iodide staining-based flow cytometric analysis; type: functional
[26] = system: A549; assay: Decrease in cyclin B1 protein level in synchronized human A549 cells at 5 uM after 18 hrs by Western blot analysis; type: functional, cell-based; outline: as §1

Compound: C=CCc1cc(-c2cccc(CC=C)c2O)ccc1OC
- growth inhibition (GI) [1]: Dose-dependent effect
- IC50 [1]: 16.2 µM
- growth inhibition (GI) [2]: Dose-dependent effect
- IC50 [2]: 6.28 µM
- growth inhibition (GI) [3]: Dose-dependent effect
- IC50 [3]: 11.3 µM
- growth inhibition (GI) [4]: Dose-dependent effect
- IC50 [4]: 11.5 µM
- growth inhibition (GI) [5]: tde
- growth inhibition (GI) [6]: Dose-dependent effect
- IC50 [6]: 24.7 µM
- growth inhibition (GI) [7]: tde
- growth inhibition (GI) [8]: Dose-dependent effect
- IC50 [8]: 29 µM
- growth inhibition (GI) [9]: tde

Compound: C=CCc1cc(-c2ccc(OC)c(CC=C)c2)ccc1O
- Activity [10]: Active
- growth inhibition (GI) [1]: Dose-dependent effect
- IC50 [1]: 3.19 µM
- Activity [11]: 23%
- Activity [12]: 2.8%
- Activity [13]: 82.8%
- Activity [14]: 14.3%
- Activity [15]: Dose-dependent effect
- growth inhibition (GI) [2]: Dose-dependent effect
- IC50 [2]: 1.99 µM
- growth inhibition (GI) [3]: Dose-dependent effect
- IC50 [3]: 2.47 µM
- growth inhibition (GI) [4]: Dose-dependent effect
- IC50 [4]: 2 µM
- Activity [16]: 4.2%
- Activity [17]: 69.8%
- Activity [18]: 20.2%
- Activity [19]: Dose-dependent effect
- growth inhibition (GI) [5]: tde
- Activity [20]: Active
- Activity [21]: Dose-dependent effect
- Activity [22]: 75.7%
- growth inhibition (GI) [6]: Dose-dependent effect
- IC50 [6]: 1.39 µM
- growth inhibition (GI) [7]: tde
- Activity [23]: Active
- growth inhibition (GI) [8]: Dose-dependent effect
- IC50 [8]: 3.05 µM
- Activity [24]: 7.2%
- growth inhibition (GI) [9]: tde
- Activity [25]: Dose-dependent effect
- Activity [26]: Active

Compound: C=CCc1ccc(O)c(-c2ccc(OC)c(CC=C)c2)c1 [METHYLHONOKIOL]
- growth inhibition (GI) [1]: Dose-dependent effect
- IC50 [1]: 22.4 µM
- growth inhibition (GI) [2]: Dose-dependent effect
- IC50 [2]: 1.24 µM
- growth inhibition (GI) [3]: Dose-dependent effect
- IC50 [3]: 1.56 µM
- growth inhibition (GI) [4]: Dose-dependent effect
- IC50 [4]: 14.1 µM
- growth inhibition (GI) [5]: tde
- growth inhibition (GI) [6]: Dose-dependent effect
- IC50 [6]: 24.1 µM
- growth inhibition (GI) [7]: tde
- growth inhibition (GI) [8]: Dose-dependent effect
- IC50 [8]: 37.7 µM
- growth inhibition (GI) [9]: tde

Compound: C=CCc1cc(-c2ccc(OC)c(CC=C)c2)c(O)c(-c2ccc(OC)c(CC=C)c2)c1
- growth inhibition (GI) [1]: Dose-dependent effect
- IC50 [1]: 16.9 µM
- growth inhibition (GI) [2]: Dose-dependent effect
- IC50 [2]: 1.25 µM
- growth inhibition (GI) [3]: Dose-dependent effect
- IC50 [3]: 1.74 µM
- growth inhibition (GI) [4]: Dose-dependent effect
- IC50 [4]: 11.4 µM
- growth inhibition (GI) [5]: tde
- growth inhibition (GI) [6]: Dose-dependent effect
- IC50 [6]: 2.93 µM
- growth inhibition (GI) [7]: tde
- growth inhibition (GI) [8]: Dose-dependent effect
- IC50 [8]: 3.94 µM
- growth inhibition (GI) [9]: tde

Compound: C=CCc1ccc(O)c(-c2ccc(O)c(CC=C)c2)c1 [HONOKIOL]
- growth inhibition (GI) [1]: Dose-dependent effect
- IC50 [1]: 23.9 µM
- Activity [11]: 37.9%
- Activity [12]: 5.4%
- Activity [13]: 72.9%
- Activity [14]: 21.7%
- Activity [15]: Dose-dependent effect
- growth inhibition (GI) [2]: Dose-dependent effect
- IC50 [2]: 7.75 µM
- growth inhibition (GI) [3]: Dose-dependent effect
- IC50 [3]: 12.5 µM
- growth inhibition (GI) [4]: Dose-dependent effect
- IC50 [4]: 13.2 µM
- Activity [16]: 10.8%
- Activity [17]: 50.5%
- Activity [18]: 28.1%
- growth inhibition (GI) [5]: tde
- Activity [21]: Dose-dependent effect
- Activity [22]: 61.1%
- growth inhibition (GI) [6]: Dose-dependent effect
- IC50 [6]: 5.1 µM
- growth inhibition (GI) [7]: tde
- growth inhibition (GI) [8]: Dose-dependent effect
- IC50 [8]: 7.45 µM
- Activity [24]: 11.6%
- growth inhibition (GI) [9]: tde

Compound: C=CCc1ccc(O)c(-c2cccc(CC=C)c2O)c1
- growth inhibition (GI) [1]: Dose-dependent effect
- IC50 [1]: 17.4 µM
- growth inhibition (GI) [2]: Dose-dependent effect
- IC50 [2]: 1.08 µM
- growth inhibition (GI) [3]: Dose-dependent effect
- IC50 [3]: 2.04 µM
- growth inhibition (GI) [4]: Dose-dependent effect
- IC50 [4]: 12.4 µM
- growth inhibition (GI) [5]: tde
- growth inhibition (GI) [6]: Dose-dependent effect
- IC50 [6]: 17.4 µM
- growth inhibition (GI) [7]: tde
- growth inhibition (GI) [8]: Dose-dependent effect
- IC50 [8]: 22.3 µM
- growth inhibition (GI) [9]: tde

Compound: C=CCc1cc(Br)c(O)c(-c2ccc(OC)c(CC=C)c2)c1
- Activity [10]: Active
- growth inhibition (GI) [1]: Dose-dependent effect
- IC50 [1]: 3.99 µM
- Activity [11]: 32.8%
- Activity [12]: 3%
- Activity [13]: 76.4%
- Activity [14]: 20.7%
- Activity [15]: Dose-dependent effect
- growth inhibition (GI) [2]: Dose-dependent effect
- IC50 [2]: 1.04 µM
- growth inhibition (GI) [3]: Dose-dependent effect
- IC50 [3]: 1.73 µM
- growth inhibition (GI) [4]: Dose-dependent effect
- IC50 [4]: 1.87 µM
- Activity [16]: 6.3%
- Activity [17]: 55.8%
- Activity [18]: 30.6%
- Activity [19]: Dose-dependent effect
- growth inhibition (GI) [5]: tde
- Activity [20]: Active
- Activity [21]: Dose-dependent effect
- Activity [22]: 63.1%
- growth inhibition (GI) [6]: Dose-dependent effect
- IC50 [6]: 1.29 µM
- growth inhibition (GI) [7]: tde
- Activity [23]: Active
- growth inhibition (GI) [8]: Dose-dependent effect
- IC50 [8]: 2.98 µM
- Activity [24]: 11.4%
- growth inhibition (GI) [9]: tde
- Activity [25]: Dose-dependent effect
- Activity [26]: Active
